Data from ChEMBL document CHEMBL4414680, “Identification of new potent A1 adenosine receptor antagonists using a multistage virtual screening approach” (Eur J Med Chem, 2020).

Experiments:
Adenosine receptor A2a = Adenosine receptor A2a (Homo sapiens, UniProt P29274); experiment: Displacement of [3H]ZM241385 from human A2AR expressed in CHO cells after 90 mins by radioligand binding assay; format: cell-based
Adenosine receptor A1 [1] = target: T1, Adenosine receptor A1 (Homo sapiens, UniProt P30542); experiment: Antagonist activity at human A1AR expressed in CHO-K1 cells assessed as reduction in NECA-induced inhibition of forskolin-stimulated cAMP accumulation incubated for 30 mins by fluorescence based assay; format: functional, cell-based
T1 sequence (P30542 whole entry): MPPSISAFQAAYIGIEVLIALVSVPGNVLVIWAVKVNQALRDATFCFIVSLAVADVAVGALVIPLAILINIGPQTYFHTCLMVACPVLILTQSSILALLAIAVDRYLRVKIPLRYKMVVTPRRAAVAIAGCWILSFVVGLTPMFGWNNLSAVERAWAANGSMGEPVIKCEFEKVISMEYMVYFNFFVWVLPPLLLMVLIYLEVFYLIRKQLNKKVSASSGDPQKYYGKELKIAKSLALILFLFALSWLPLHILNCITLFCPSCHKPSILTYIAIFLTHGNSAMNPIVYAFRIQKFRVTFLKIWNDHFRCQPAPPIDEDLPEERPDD
Method in brief: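 CHO-K1 cells stably expressing human A1AR, grown in F12K + 10% FBS + 800 µg/ml hygromycin B at 37 ℃/5% CO2, resuspended in HBSS with 0.1% BSA, 20 mM HEPES, 100 nM IBMX; 8000 cells/well. Ten 3-fold compound dilutions; forskolin (8 µM) plus NECA (40 nM) added, 30 min at 37 ℃. HTRF cAMP detection (Eu3+ cryptate anti-cAMP, d2-cAMP), 1 h room temperature, read at 665/615 nm.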

Homo sapiens = organism: Homo sapiens; experiment: Selectivity index, ratio of Ki for human A1AR expressed in CHO cells to Ki for human A2AR expressed in CHO cells by radioligand binding assay; format: cell-based
Adenosine receptor A1 [2] = target: T1, Adenosine receptor A1; experiment: Displacement of [3H]DPCPX from human A1AR expressed in CHO cells incubated for 50 mins by radioligand binding assay; format: cell-based

Sequence of Adenosine receptor A2a (P29274 whole entry): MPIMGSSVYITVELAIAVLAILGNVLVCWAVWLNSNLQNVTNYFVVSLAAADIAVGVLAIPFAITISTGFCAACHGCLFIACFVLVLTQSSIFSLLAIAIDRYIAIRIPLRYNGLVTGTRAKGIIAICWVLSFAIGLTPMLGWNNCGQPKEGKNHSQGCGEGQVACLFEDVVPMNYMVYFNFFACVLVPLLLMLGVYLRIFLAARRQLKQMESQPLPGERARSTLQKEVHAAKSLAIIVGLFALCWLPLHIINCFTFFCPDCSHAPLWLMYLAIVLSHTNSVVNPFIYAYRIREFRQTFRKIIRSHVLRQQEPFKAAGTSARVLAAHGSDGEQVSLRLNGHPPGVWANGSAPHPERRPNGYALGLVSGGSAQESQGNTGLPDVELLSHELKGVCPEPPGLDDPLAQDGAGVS

Row | Ki (Adenosine receptor A2a) [µM] | IC50 (Adenosine receptor A1 [1]) [µM] | Ki (Adenosine receptor A1 [2]) [µM] | SMILES | Ratio Ki (Homo sapiens)
1 | > 100 | 3.09 | 0.513 | Cc1ccc(C(=O)Nc2c(C(=O)NC3CCCC3)[nH]c3ccc(C)cc23)cc1 | < 0.01
2 | – | – | 10.7 | CCC(C(=O)n1nc(-c2ccccc2)nc1N)c1ccccc1 (stereo unspecified) | –
3 | – | – | 3.24 | Cc1cc(=O)n2c(n1)NC(Nc1cccc(C)c1C)=NC2c1ccc(F)cc1 (stereo unspecified) | –
4 | > 100 | 1.26 | 0.708 | C=CCn1c(SCc2ccccn2)nc2c([nH]c3ccccc32)c1=O | < 0.01
5 | – | – | 7.24 | O=C1CC(C(=O)Nc2ccccc2)c2c(nc(SCc3ccccc3F)[nH]c2=O)N1 (stereo unspecified) | –
6 | – | – | 6.92 | Cc1cc(C)nc(Nc2nc(-c3ccccc3)c3ccc(Cl)cc3n2)n1 | –
7 | > 100 | 0.417 | 0.0741 | N#Cc1c(N)nc2c(c1-c1ccc3c(c1)OCO3)CCCC2 | < 0.001
8 | > 100 | 1.48 | 0.776 | O=c1[nH]c(N2CCCC2)nc2nccc(-c3ccc(Cl)cc3)c12 | < 0.01
9 | – | – | 20 | Oc1ccccc1Nc1nc(-c2ccccc2)c2cc(Cl)ccc2n1 | –
10 | – | – | 3.02 | COc1ccc(/C=C/c2ccnc3nc(N4CCCCC4)[nH]c(=O)c23)cc1 | –
11 | – | – | 1.12 | COc1ccccc1CNC(=O)c1cc(Nc2ccccc2C)nc2ccccc12 | –
12 | – | – | 25.7 | CCCN(CCC)c1c(-c2ccccc2)c2cc(Cl)ccc2[nH]c1=O | –
13 | – | – | 18.6 | Cc1ccc(C2=CC(c3ccccc3Cl)n3nc(CCCO)nc3N2)cc1 (stereo unspecified) | –
14 | – | – | 19.5 | CCOC(=O)N1CCN(c2cc(NC3CCCCC3)c3c4c(onc24)-c2ccccc2C3=O)CC1 | –
15 | 38 | 1.86 | 0.209 | COc1ccc(-c2cc(-c3cccc(Br)c3)c(C#N)c(N)n2)cc1 | 0.006
16 | – | – | 32.4 | CC(C)C(=O)Nc1nc2n(n1)C(c1ccccc1Cl)C=C(c1ccccc1)N2 (stereo unspecified) | –
17 | 36.3 | 2.82 | 0.589 | O=C(Cn1cc(-c2ccccc2)c2ncn(C3CC3)c(=O)c21)NCc1ccc(F)cc1 | 0.016
18 | – | – | 13.5 | CC(C)CN1C(=O)/C(=C/c2c(NCCc3ccccc3)nc3ccccn3c2=O)SC1=S | –
